{"source": "ChEMBL document CHEMBL4699485", "about": "“Discovery and Development of SPR519 as a Potent, Selective, and Orally Bioavailable Inhibitor of PI3Kα and mTOR Kinases for the Treatment of Solid Tumors” (J Med Chem, 2020)", "key": {"[1]": {"biological_target": "Voltage-gated inwardly rectifying potassium channel KCNH2 (Homo sapiens, UniProt Q12809)", "sequence (Q12809 whole entry)": "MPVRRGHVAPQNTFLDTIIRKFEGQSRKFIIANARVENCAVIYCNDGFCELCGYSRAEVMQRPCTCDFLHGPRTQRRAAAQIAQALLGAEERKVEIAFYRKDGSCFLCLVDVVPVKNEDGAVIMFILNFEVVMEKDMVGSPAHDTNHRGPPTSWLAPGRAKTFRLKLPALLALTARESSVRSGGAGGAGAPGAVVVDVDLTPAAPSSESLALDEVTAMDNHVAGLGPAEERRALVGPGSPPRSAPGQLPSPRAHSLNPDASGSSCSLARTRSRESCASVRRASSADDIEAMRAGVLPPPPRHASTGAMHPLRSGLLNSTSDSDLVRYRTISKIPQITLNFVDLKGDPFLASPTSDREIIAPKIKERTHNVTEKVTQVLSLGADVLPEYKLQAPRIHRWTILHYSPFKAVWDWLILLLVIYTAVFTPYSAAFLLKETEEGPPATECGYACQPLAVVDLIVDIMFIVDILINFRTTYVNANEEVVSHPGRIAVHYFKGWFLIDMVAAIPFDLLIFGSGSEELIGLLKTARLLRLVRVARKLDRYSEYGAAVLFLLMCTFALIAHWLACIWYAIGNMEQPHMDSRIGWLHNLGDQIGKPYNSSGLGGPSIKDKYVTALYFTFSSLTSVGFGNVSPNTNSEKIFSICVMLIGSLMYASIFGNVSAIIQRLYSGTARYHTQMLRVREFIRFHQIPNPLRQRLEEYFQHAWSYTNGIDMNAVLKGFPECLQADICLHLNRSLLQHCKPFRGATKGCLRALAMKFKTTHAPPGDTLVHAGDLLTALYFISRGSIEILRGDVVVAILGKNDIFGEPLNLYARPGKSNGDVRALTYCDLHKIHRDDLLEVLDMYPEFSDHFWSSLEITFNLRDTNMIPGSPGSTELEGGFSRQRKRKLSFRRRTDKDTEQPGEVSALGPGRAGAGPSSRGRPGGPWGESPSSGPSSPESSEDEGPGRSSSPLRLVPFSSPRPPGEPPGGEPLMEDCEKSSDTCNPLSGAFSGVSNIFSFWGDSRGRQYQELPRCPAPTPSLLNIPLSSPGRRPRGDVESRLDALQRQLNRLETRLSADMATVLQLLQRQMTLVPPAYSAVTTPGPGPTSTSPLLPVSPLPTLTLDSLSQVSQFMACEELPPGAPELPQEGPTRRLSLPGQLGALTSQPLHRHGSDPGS", "experiment": "Inhibition of human ERG by patch-clamp assay"}, "[2]": {"biological_target": "Receptor tyrosine-protein kinase erbB-2 (Homo sapiens) (UniProt P04626)", "sequence (P04626 whole entry)": "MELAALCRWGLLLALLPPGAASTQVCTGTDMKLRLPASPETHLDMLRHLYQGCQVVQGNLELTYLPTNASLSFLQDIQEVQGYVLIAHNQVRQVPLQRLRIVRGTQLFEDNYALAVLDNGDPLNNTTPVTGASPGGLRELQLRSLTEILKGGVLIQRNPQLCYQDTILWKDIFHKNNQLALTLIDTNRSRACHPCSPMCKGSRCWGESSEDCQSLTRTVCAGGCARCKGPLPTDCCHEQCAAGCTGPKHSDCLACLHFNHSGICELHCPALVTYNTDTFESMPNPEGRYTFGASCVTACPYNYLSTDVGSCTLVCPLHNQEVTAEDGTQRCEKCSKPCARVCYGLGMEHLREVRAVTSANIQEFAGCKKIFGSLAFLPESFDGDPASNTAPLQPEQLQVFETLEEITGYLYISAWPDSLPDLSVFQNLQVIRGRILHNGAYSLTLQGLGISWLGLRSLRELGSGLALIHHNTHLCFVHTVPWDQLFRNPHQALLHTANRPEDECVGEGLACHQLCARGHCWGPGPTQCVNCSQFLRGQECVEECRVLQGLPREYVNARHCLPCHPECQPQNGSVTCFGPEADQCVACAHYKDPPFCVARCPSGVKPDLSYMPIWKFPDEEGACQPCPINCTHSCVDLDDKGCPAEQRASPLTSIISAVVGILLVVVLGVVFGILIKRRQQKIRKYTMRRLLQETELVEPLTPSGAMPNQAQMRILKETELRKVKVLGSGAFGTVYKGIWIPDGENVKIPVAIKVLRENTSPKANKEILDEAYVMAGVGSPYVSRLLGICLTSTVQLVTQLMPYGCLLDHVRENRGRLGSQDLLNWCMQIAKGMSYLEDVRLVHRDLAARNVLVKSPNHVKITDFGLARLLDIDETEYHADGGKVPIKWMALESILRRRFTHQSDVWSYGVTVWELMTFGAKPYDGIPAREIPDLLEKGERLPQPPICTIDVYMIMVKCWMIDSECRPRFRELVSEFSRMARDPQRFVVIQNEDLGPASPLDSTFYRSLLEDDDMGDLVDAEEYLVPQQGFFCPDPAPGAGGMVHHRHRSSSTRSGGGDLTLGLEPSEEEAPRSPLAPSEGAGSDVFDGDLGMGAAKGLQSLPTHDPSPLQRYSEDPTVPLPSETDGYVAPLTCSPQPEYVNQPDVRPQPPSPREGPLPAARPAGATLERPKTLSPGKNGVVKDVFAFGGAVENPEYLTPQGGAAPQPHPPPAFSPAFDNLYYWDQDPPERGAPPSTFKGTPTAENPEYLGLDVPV", "experiment": "Inhibition of human ERBB2 at 1 uM using fluorescently labeled peptide substrate measured after 3 hrs by microfluidic mobility shift assay relative to control", "summary_of_the_method": "(§1)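 Single-concentration screen at 1 µM in duplicate, 1% final DMSO. Kinase (typically 1 nM), fluorescently labeled peptide substrate (typically 1 µM), ATP at Km and Mg²⁺ incubated about 3 h at 25 °C, then EDTA-quenched. Substrate and phosphorylated product separated by microfluidic electrophoresis and quantified by fluorescence.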"}, "[3]": {"experiment": "Tmax in Swiss mouse at 3 mg/kg, po via gavage by LC-MS/MS analysis", "format": "ADME, organism-based", "conditions": "in vivo", "summary_of_the_method": "(§2)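 Female Swiss mice (n=3/group) were fasted overnight, then gavaged with compound in 0.5% CMC/0.5% Tween 80 at 10 mL/kg. Serial blood samples at 0.16, 0.5, 1, 2, 4, 6 and 8 h were taken into heparinized tubes and spun to plasma. Plasma was extracted with acetonitrile containing verapamil (400 ng/mL) and quantified by LC-MS/MS against plasma calibration curves. Tmax was derived from the concentration–time profile.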"}, "Cytochrome P450 2D6": {"biological_target": "Cytochrome P450 2D6 (Homo sapiens, UniProt P10635)", "sequence (P10635 whole entry, canonical isoform)": "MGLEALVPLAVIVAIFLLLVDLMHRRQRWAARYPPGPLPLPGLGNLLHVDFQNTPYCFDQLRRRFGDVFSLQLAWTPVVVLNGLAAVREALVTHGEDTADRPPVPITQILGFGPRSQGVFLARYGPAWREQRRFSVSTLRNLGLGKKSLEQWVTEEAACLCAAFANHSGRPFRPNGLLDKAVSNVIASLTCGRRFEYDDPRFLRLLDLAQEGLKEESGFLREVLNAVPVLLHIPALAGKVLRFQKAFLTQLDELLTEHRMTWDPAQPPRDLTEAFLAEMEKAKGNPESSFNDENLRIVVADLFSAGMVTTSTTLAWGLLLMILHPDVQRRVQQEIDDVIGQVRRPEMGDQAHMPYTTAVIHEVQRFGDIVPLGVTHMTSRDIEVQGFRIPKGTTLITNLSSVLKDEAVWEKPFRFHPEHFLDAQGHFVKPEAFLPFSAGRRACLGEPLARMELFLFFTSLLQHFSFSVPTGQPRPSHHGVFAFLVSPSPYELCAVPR", "experiment": "Inhibition of CYP2D6 in human liver microsomes using isoform-specific probe substrates preincubated for 5 mins followed by NADPH addition by LC-MS/MS analysis", "format": "ADME", "summary_of_the_method": "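Human liver microsomes premixed with buffer and a CYP-specific FDA-recommended probe substrate, then spiked with inhibitor, in duplicate. After 5 min preincubation at 37 °C, reaction started with NADPH and run at 37 °C for a set time, then quenched. Metabolite formation quantified by HPLC/LC-MS/MS to derive the concentration giving 50% inhibition.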"}, "Homo sapiens": {"species": "Homo sapiens", "experiment": "Channel blockade of human ERG G601S mutant expressed in mammalian expression system assessed as effect on surface expression of channel at 1 to 30 uM by HERG-Lite assay", "conditions": "dose microM 1-30", "summary_of_the_method": "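HERG-lite assay scoring both channel blocking and trafficking inhibition, with test compound at 1, 10 and 30 µM. Geldanamycin (1 µM) served as the trafficking-inhibition reference and astemizole as the standard hERG binder.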"}, "[4]": {"biological_target": "Serine/threonine-protein kinase mTOR (Homo sapiens, UniProt P42345)", "experiment": "Inhibition of recombinant human GST-tagged mTOR catalytic domain (1360 to 2549 residues) expressed in baculovirus expression system using GFP-4E-BP1 as substrate preincubated for 15 mins followed by substrate addition and measured after 60 mins by TR-FRET assay", "summary_of_the_method": "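Recombinant mTOR (FRAP1) was preincubated 15 min with serially diluted compound (10 µM–0.0005 µM, DMSO) in kinase buffer, 10 µL reaction. GFP-4E-BP1 (400 nM final) and ATP (8 µM final) were added and the reaction ran 1 h at RT. Quench buffer with Tb-anti-p4E-BP1 (pThr46) was added for 1 h at RT. TR-FRET 520/486 nm ratio was fitted by four-parameter sigmoidal regression.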"}, "[5]": {"biological_target": "High affinity nerve growth factor receptor (Homo sapiens) (UniProt P04629)", "experiment": "Inhibition of human TRKA at 1 uM using fluorescently labeled peptide substrate measured after 3 hrs by microfluidic mobility shift assay relative to control", "summary_of_the_method": "as §1"}, "[6]": {"experiment": "Elimination half life in Swiss mouse at 3 mg/kg, po via gavage by LC-MS/MS analysis", "format": "ADME, organism-based", "conditions": "in vivo, read-out: beta t1/2 (converted)", "summary_of_the_method": "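Female Swiss mice (n=3/group), fasted overnight, given single oral gavage dose in 0.5% CMC/0.5% Tween 80 (10 mL/kg) at 1, 3 or 10 mg/kg. Serial blood sampling at 0.16–8 h into heparinized tubes. Plasma extracted with acetonitrile containing verapamil internal standard and quantified by LC-MS/MS. Cmax, Tmax, AUC and t1/2 derived from the concentration–time profile.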"}, "[7]": {"biological_target": "RAC-alpha serine/threonine-protein kinase (Homo sapiens) (UniProt P31749)", "sequence (P31749 whole entry)": "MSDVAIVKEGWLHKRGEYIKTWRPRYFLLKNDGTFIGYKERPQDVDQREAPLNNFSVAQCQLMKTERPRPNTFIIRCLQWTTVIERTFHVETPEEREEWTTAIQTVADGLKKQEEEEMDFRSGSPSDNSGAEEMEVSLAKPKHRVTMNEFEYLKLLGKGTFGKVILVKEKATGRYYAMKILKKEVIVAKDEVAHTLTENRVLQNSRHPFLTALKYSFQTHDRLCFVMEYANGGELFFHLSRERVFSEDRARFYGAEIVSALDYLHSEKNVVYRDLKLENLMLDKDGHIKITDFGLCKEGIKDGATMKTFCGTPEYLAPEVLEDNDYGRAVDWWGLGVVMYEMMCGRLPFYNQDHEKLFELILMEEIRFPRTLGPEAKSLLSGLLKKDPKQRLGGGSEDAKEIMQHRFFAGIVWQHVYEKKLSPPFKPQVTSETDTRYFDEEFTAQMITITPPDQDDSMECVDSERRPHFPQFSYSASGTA", "experiment": "Inhibition of human AKT1 at 1 uM using fluorescently labeled peptide substrate measured after 3 hrs by microfluidic mobility shift assay relative to control", "summary_of_the_method": "as §1"}, "[8]": {"biological_target": "Protein kinase C zeta type (Homo sapiens) (UniProt Q05513)", "sequence (Q05513 whole entry)": "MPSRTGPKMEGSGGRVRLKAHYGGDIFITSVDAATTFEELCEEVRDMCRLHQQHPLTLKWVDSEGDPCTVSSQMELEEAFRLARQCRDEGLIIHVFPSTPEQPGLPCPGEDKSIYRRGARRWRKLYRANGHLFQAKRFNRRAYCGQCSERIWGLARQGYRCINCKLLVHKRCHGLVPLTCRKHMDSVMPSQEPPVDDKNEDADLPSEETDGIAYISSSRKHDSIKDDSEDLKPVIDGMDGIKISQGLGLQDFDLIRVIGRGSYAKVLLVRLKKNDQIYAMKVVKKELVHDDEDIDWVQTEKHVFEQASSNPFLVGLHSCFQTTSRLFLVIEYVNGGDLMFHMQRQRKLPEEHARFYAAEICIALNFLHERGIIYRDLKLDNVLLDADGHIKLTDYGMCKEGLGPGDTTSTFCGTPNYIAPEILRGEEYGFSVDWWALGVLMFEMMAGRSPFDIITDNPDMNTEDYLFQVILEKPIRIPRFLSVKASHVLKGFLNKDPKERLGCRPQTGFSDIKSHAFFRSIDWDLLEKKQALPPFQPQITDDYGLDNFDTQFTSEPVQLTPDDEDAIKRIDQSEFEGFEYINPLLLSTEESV", "experiment": "Inhibition of human PRKCZ at 1 uM using fluorescently labeled peptide substrate measured after 3 hrs by microfluidic mobility shift assay relative to control", "summary_of_the_method": "as §1"}, "[9]": {"experiment": "Tmax in Swiss mouse at 1 mg/kg, po via gavage by LC-MS/MS analysis", "format": "ADME, organism-based", "conditions": "in vivo", "summary_of_the_method": "as §2"}, "[10]": {"biological_target": "Ribosomal protein S6 kinase beta-2 (Homo sapiens) (UniProt Q9UBS0)", "sequence (Q9UBS0 whole entry)": "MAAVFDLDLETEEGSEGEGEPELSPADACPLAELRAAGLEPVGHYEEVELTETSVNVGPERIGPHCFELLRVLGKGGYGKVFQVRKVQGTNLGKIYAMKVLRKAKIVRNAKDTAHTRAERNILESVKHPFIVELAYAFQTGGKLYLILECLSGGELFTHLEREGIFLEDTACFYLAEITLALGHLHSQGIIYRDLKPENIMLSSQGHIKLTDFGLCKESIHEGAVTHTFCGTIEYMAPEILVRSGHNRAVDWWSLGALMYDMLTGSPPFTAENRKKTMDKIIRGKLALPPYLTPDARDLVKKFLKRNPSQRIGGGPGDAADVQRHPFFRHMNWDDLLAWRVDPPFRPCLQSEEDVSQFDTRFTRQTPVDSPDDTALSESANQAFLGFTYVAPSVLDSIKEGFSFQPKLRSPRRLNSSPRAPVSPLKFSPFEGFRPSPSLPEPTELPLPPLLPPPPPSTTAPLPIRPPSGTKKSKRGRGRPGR", "experiment": "Inhibition of human RPS6KB2 at 1 uM using fluorescently labeled peptide substrate measured after 3 hrs by microfluidic mobility shift assay relative to control", "summary_of_the_method": "as §1"}}, "note": "Activity calls are given as the source filed them. The rule behind the calls is not given here."}
{"compound": "CN(C)C(=O)c1ccc(Oc2nc(-c3cnc(N)s3)nc(N3CCOCC3)n2)cc1", "values": [{"measurement": "IC50", "setting": "[1]", "value": "> 10", "unit": "µM"}, {"measurement": "inhibition", "setting": "[2]", "value": -1, "unit": "%"}, {"measurement": "Tmax", "setting": "[3]", "value": 1.5, "unit": "h"}, {"measurement": "IC50", "setting": "Cytochrome P450 2D6", "value": "> 10", "unit": "µM"}, {"measurement": "Activity", "setting": "Homo sapiens", "value": "Active"}, {"measurement": "IC50", "setting": "[4]", "value": 10, "unit": "nM"}, {"measurement": "inhibition", "setting": "[5]", "value": 3, "unit": "%"}, {"measurement": "half-life", "setting": "[6]", "value": 162, "unit": "min"}, {"measurement": "inhibition", "setting": "[7]", "value": -1, "unit": "%"}, {"measurement": "inhibition", "setting": "[8]", "value": 0, "unit": "%"}, {"measurement": "Tmax", "setting": "[9]", "value": 1.33, "unit": "h"}, {"measurement": "inhibition", "setting": "[10]", "value": -3, "unit": "%"}]}
